The source of these data is publication PMC3158287 (Nature chemical biology, 2011).

Where a chain is given by its changes, count along the chain named. Where two headings read alike, the source gives them in different places.

Assay [1] has as its target T1, OSBP-Myc-His (Homo sapiens, UniProt P22059).
T1 sequence (P22059 1-807): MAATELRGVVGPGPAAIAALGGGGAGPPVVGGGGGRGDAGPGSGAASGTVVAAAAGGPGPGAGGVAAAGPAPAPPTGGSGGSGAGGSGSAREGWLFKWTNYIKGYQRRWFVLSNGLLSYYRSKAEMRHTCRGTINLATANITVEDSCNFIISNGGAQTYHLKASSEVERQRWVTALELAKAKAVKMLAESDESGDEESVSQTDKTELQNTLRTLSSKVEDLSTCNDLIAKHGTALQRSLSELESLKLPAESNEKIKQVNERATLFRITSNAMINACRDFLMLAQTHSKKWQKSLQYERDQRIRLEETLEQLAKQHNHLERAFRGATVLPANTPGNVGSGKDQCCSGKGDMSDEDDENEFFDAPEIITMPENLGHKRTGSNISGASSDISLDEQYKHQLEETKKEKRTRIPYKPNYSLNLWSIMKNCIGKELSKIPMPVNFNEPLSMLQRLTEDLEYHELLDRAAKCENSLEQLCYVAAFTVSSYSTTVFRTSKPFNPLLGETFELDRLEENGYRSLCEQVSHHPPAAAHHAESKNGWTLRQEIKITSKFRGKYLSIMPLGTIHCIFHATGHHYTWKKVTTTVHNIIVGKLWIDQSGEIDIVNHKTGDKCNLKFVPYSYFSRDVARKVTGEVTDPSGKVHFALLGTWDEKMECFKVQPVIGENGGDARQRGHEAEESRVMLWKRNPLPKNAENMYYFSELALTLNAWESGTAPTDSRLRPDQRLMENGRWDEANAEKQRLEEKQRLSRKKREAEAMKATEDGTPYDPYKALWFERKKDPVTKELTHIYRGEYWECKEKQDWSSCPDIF
As to the kind of experiment: [3H]25-OHC charcoal-dextran binding assay, wild-type OSBP-Myc-His. The conditions noted are these: read-out: Ki, OSBP-Myc-His; competition with 20 nM [3H]25-OHC; mean ± s.d.

Assay [2] concerns the target T2, OSBP^M446W (Homo sapiens, UniProt P22059, M446W).
T2 sequence (P22059 1-807 M446W): T1 sequence (P22059 1-807) with M446W
As to the kind of experiment: [3H]25-OHC binding assay, OSBP M446W mutant.

Assay [3] has as its target T3, OSBP^V582M (Homo sapiens, UniProt P22059, V582M).
T3 sequence (P22059 1-807 V582M): T1 sequence (P22059 1-807) with V582M
As to the kind of experiment: [3H]25-OHC binding assay, OSBP V582M mutant.

In assay [4] the test system is HCT-116 p21^−/− cells. As to the kind of experiment: Cell viability assay, HCT-116 p21-/-. The format is cell-based, human. The conditions noted are these: GI50 after 48 h. In short, it runs like this: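 HCT-116 p21+/+ and p21−/− cells were seeded in 96-well plates and rested 24 h. A time-zero plate was read with CellTiter-Blue (resazurin) after 90 min at 37 °C, fluorescence 544 nm ex / 590 nm em. Serially diluted test compound was added as 4× solution. Viability was re-read at 48 h and GI50 derived. For coadministration, 10 μM 25-OHC was added with test compound at 250 nM or 10 nM.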

The target in assay [5] is T4, OSBP (Homo sapiens, UniProt P22059).
T4 sequence (P22059 1-807): T1 sequence (P22059 1-807)
As to the kind of experiment: OSBP localization by immunofluorescence microscopy, A549. In kind it is cell-based. The conditions noted are these: A549 cells. A digest of the protocol:
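Cells on coverslips were grown 72 h, then given test compound or vehicle (4 h for HCT-116). They were fixed 10 min in 3.7% formaldehyde/PBS and permeabilised 5 min in 0.5% Triton X-100. Blocking used Image-iT FX, then 1% BSA/PBS. Rabbit anti-OSBP (N-terminus) and mouse anti-p230 were applied overnight at 4 °C, then Alexa Fluor secondaries for 60 min with Hoechst 33258. Imaging was by confocal microscopy.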

`COc1ccc(C(=O)O[C@H]2[C@H](O[C@@H]3[C@@H](OC(C)=O)[C@H](O[C@H]4C[C@H]5[C@@H]6CC=C7C[C@@H](O)CC[C@]7(C)[C@H]6CC[C@]5(C)[C@@]4(O)[C@H](C)C(=O)CCC(C)C)OC[C@@H]3O)OC[C@@H](O)[C@@H]2O)cc1` [OSW-1]: the Ki was determined as 26 nM in assay [1]; 18 nM in assay [2] (read-out: Ki, OSBP^M446W, competition with [3H]25-OHC, mean ± s.d.); 46 nM in assay [3] (read-out: Ki, OSBP^V582M, competition with [3H]25-OHC, mean ± s.d.). Also, the “p21^−/− selectivity of growth inhibition (HCT-116 p21^−/− versus wild-type)” value in assay [4] is “selectively growth-inhibitory”. Further, the OSBP localization entry in assay [5] is given as “dispersal or vesiculation of OSBP”.
As for `CC(C)=CCC/C(C)=C/Cc1c(O)cc(/C=C/c2cc(O)c3c(c2)C[C@@H]2C(C)(C)[C@H](O)[C@H](O)C[C@@]2(C)O3)cc1O` [schweinfurthin A], the Ki was 60 nM in assay [2] and 37 nM in assay [3]. For the same compound, the “p21^−/− selectivity of growth inhibition (HCT-116 p21^−/− versus wild-type)” value in assay [4] was “selectively growth-inhibitory”.

As usually defined, the Ki is the equilibrium dissociation constant of an inhibitor or competing ligand from its target.
